# Columns and labels:
# [1] = target: Saccharomyces cerevisiae α-glucosidase (Saccharomyces cerevisiae, UniProt P53341); assay: α-glucosidase inhibition assay; type: biochemical
# [2] = target: α-glucosidase (Saccharomyces cerevisiae, UniProt P53341); assay: affinity ultrafiltration UPLC–Q-TOF–MS/MS screening, binding rate; settings: peak area reduction in CGB extract after ultrafiltration
# Outline: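 95% ethanol reflux extract of whole herb: three 3 h extractions at 1:13 m/v, then concentrated and dried. Extract incubated with yeast α-glucosidase and ultrafiltered on a 10 kDa membrane. Bound ligands released from the retentate with methanol and identified by UPLC-Q-TOF-MS/MS.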
# Chain of α-glucosidase (P53341 whole entry): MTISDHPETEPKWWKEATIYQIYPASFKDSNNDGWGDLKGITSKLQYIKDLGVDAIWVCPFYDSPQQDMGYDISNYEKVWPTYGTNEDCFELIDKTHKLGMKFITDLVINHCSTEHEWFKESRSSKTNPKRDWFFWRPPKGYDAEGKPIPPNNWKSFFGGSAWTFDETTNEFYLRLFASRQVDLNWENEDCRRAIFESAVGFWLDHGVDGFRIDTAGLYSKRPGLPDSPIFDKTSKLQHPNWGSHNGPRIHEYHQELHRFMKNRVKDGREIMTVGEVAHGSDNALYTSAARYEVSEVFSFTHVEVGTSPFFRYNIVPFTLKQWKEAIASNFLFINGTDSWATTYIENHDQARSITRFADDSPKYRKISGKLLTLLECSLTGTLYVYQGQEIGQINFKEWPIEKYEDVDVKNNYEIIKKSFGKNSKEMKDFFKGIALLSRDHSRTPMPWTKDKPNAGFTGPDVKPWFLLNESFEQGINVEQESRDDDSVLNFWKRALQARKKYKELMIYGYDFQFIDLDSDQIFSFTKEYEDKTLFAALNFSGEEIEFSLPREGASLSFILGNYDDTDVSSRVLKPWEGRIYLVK
# Chain of Saccharomyces cerevisiae α-glucosidase (P53341 whole entry): as above
Compound,IC50 [1] [µM],"AD (affinity degree, binding rate to α-glucosidase) [2] [%]"
COc1c(-c2ccc(O)c(O)c2)oc2cc(O)cc(O)c2c1=O [3-O-methylquercetin],436.35 ± 0.01,17.2
O=c1c(O)c(-c2ccc(O)c(O)c2)oc2cc(O)cc(O)c12 [quercetin],,12.4
O=c1c(O[C@@H]2O[C@H](CO)[C@H](O)[C@H](O)[C@H]2O)c(-c2ccc(O)c(O)c2)oc2cc(O)cc(O)c12 [hyperoside],1072.4 ± 0.54,23.4

# From PMC11064185 (ACS Omega, 2024)
